{
  "source": "ChEMBL document CHEMBL3098054",
  "about": "“The synthesis of novel taxoids for oral administration” (Bioorg Med Chem, 2014)",
  "key": {"[1]": {"system": "MCF7", "assay": "Cytotoxicity against human MCF7 cells after 72 hrs by MTT assay", "assay_type": "functional, cell-based", "conditions": "MCF7, 72 h", "in_short": "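MCF-7 cells exposed to compound for 72 h and read by MTT. At least six replicate wells per assay, run on three separate occasions. IC₅₀ given as mean with standard deviation.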"}, "[2]": {"system": "HT-29", "assay": "Cytotoxicity against human HT-29 cells at 1 uM after 72 hrs by MTT assay", "assay_type": "functional", "conditions": "HT-29, 72 h, read-out: GI", "in_short": "(§1)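 Cells plated at 2000–5000/well, attached overnight at 37 °C. DMSO stocks (100 mM) serially diluted in medium to a final 1 µM, tested in duplicate wells. Exposure 72 h at 37 °C, 5% CO₂. MTT (5 mg/mL, 10 µL) added for 4 h. Lysis in 10% SDS / 5% isopropanol / 0.012 N HCl, then OD read at 580–680 nm.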"}, "[3]": {"system": "A-375", "assay": "Cytotoxicity against human A375 cells at 1 uM after 72 hrs by MTT assay", "assay_type": "functional", "conditions": "A-375, 72 h, read-out: GI", "in_short": "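Cells plated at 2000–5000/well, attached overnight at 37 °C. DMSO stocks (100 mM) serially diluted in medium to a final 1 µM, tested in duplicate wells. MTT (5 mg/mL, 10 µL) added for 4 h. Lysis in 10% SDS / 5% isopropanol / 0.012 N HCl, then OD read at 580–680 nm.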"}, "[4]": {"system": "MCF7", "assay": "Cytotoxicity against human MCF7 cells at 1 uM after 72 hrs by MTT assay", "assay_type": "functional", "conditions": "MCF7, 72 h, read-out: GI", "in_short": "as §1"}, "[5]": {"system": "A2780", "assay": "Cytotoxicity against human A2780 cells at 1 uM after 72 hrs by MTT assay", "assay_type": "functional", "conditions": "A2780, 72 h, read-out: GI", "in_short": "as §1"}, "[6]": {"system": "NCI-H460", "assay": "Cytotoxicity against human NCI-H460 cells at 1 uM after 72 hrs by MTT assay", "assay_type": "functional", "conditions": "NCI-H460, 72 h, read-out: GI", "in_short": "as §1"}, "[7]": {"system": "DU-145", "assay": "Cytotoxicity against human DU145 cells at 1 uM after 72 hrs by MTT assay", "assay_type": "functional", "conditions": "DU-145, 72 h, read-out: GI", "in_short": "as §1"}, "[8]": {"system": "HL-60", "assay": "Cytotoxicity against human HL60 cells at 1 uM after 72 hrs by MTT assay", "assay_type": "functional", "conditions": "HL-60, 72 h, read-out: GI", "in_short": "as §1"}, "[9]": {"assay": "Apparent permeability from apical to basolateral side in human Caco2 cells at 10 uM after 90 mins by LC-MS/MS analysis", "assay_type": "ADME, cell-based, Caco-2", "conditions": "Caco-2"}, "[10]": {"system": "HeLa", "assay": "Cytotoxicity against human HeLa cells at 1 uM after 72 hrs by MTT assay", "assay_type": "functional", "conditions": "read-out: GI", "in_short": "as §1"}},
  "data": [
    {"smiles": "CO[C@H]1C(=O)[C@]2(C)[C@@H](OC(=O)N(C)C)C[C@H]3OC[C@@]3(OC(C)=O)[C@H]2[C@H](OC(=O)c2ccccc2)[C@]23OC(=O)O[C@H]2[C@H](OC(=O)[C@H](O)[C@@H](NC(=O)OC(C)(C)C)c2ccccc2)C(C)=C1C3(C)C", "values": [
      {"measurement": "IC50", "setting": "[1]", "result": 15.4, "unit": "nM"},
      {"measurement": "inhibition of growth at 1 µM", "setting": "[2]", "result": 87.4, "unit": "%"},
      {"measurement": "inhibition of growth at 1 µM", "setting": "[3]", "result": 93.1, "unit": "%"},
      {"measurement": "inhibition of growth at 1 µM", "setting": "[4]", "result": 84.7, "unit": "%"},
      {"measurement": "inhibition of growth at 1 µM", "setting": "[5]", "result": 95.9, "unit": "%"},
      {"measurement": "inhibition of growth at 1 µM", "setting": "[6]", "result": 86.2, "unit": "%"},
      {"measurement": "inhibition of growth at 1 µM", "setting": "[7]", "result": 90.7, "unit": "%"},
      {"measurement": "inhibition of growth at 1 µM", "setting": "[8]", "result": 97.5, "unit": "%"},
      {"measurement": "Papp A→B at 1.5 h, 10 µM", "setting": "[9]", "result": "< 1.67", "unit": "×10⁻⁶ cm/s"},
      {"measurement": "inhibition of growth at 1 µM", "setting": "[10]", "result": 100, "unit": "%"}
    ]},
    {"smiles": "CO[C@H]1C(=O)[C@]2(C)[C@@H](OC)C[C@H]3OC[C@@]3(OC(C)=O)[C@H]2[C@H](OC(=O)c2ccccc2)[C@]2(O)C[C@H](OC(=O)[C@H](O)[C@@H](NC(=O)c3ccccc3)c3ccccc3)C(C)=C1C2(C)C", "values": [
      {"measurement": "inhibition of growth at 1 µM", "setting": "[2]", "result": 87.5, "unit": "%"},
      {"measurement": "inhibition of growth at 1 µM", "setting": "[3]", "result": 89.7, "unit": "%"},
      {"measurement": "inhibition of growth at 1 µM", "setting": "[4]", "result": 92.1, "unit": "%"},
      {"measurement": "inhibition of growth at 1 µM", "setting": "[5]", "result": 95.2, "unit": "%"},
      {"measurement": "inhibition of growth at 1 µM", "setting": "[6]", "result": 85, "unit": "%"},
      {"measurement": "inhibition of growth at 1 µM", "setting": "[7]", "result": 86.4, "unit": "%"},
      {"measurement": "inhibition of growth at 1 µM", "setting": "[8]", "result": 97.2, "unit": "%"},
      {"measurement": "inhibition of growth at 1 µM", "setting": "[10]", "result": 102, "unit": "%"}
    ]},
    {"smiles": "COC(=O)O[C@H]1C[C@H]2OC[C@@]2(OC(C)=O)[C@H]2[C@H](OC(=O)c3ccccc3)[C@]3(O)C[C@H](OC(=O)[C@H](O)[C@@H](NC(=O)OC(C)(C)C)c4ccccn4)C(C)=C([C@@H](OC)C(=O)[C@]12C)C3(C)C", "values": [
      {"measurement": "Papp A→B at 1.5 h, 10 µM", "setting": "[9]", "result": 4.53, "unit": "×10⁻⁶ cm/s"},
      {"measurement": "inhibition of growth at 1 µM", "setting": "[10]", "result": 102, "unit": "%"}
    ]},
    {"smiles": "CO[C@H]1C(=O)[C@]2(C)[C@@H](OC)C[C@H]3OC[C@@]3(OC(C)=O)[C@H]2[C@H](OC(=O)c2ccccc2)[C@]23OC(=O)O[C@H]2[C@H](OC(=O)[C@H](O)[C@@H](NC(=O)c2ccccc2)c2ccccc2)C(C)=C1C3(C)C", "values": [
      {"measurement": "IC50", "setting": "[1]", "result": 6.93, "unit": "nM"},
      {"measurement": "inhibition of growth at 1 µM", "setting": "[2]", "result": 89.4, "unit": "%"},
      {"measurement": "inhibition of growth at 1 µM", "setting": "[3]", "result": 90.8, "unit": "%"},
      {"measurement": "inhibition of growth at 1 µM", "setting": "[4]", "result": 96, "unit": "%"},
      {"measurement": "inhibition of growth at 1 µM", "setting": "[5]", "result": 96.7, "unit": "%"},
      {"measurement": "inhibition of growth at 1 µM", "setting": "[6]", "result": 87.9, "unit": "%"},
      {"measurement": "inhibition of growth at 1 µM", "setting": "[7]", "result": 87.8, "unit": "%"},
      {"measurement": "inhibition of growth at 1 µM", "setting": "[8]", "result": 96.6, "unit": "%"},
      {"measurement": "Papp A→B at 1.5 h, 10 µM", "setting": "[9]", "result": 1.48, "unit": "×10⁻⁶ cm/s"},
      {"measurement": "inhibition of growth at 1 µM", "setting": "[10]", "result": 101, "unit": "%"}
    ]},
    {"smiles": "CO[C@H]1C(=O)[C@]2(C)[C@@H](OC)C[C@H]3OC[C@@]3(OC(C)=O)[C@H]2[C@H](OC(=O)c2ccccc2)[C@]23OC(=O)O[C@H]2[C@H](OC(=O)[C@H](O)[C@H](CC(C)C)NC(=O)OC(C)(C)C)C(C)=C1C3(C)C", "values": [
      {"measurement": "IC50", "setting": "[1]", "result": 4.04, "unit": "nM"},
      {"measurement": "Papp A→B at 1.5 h, 10 µM", "setting": "[9]", "result": 2.57, "unit": "×10⁻⁶ cm/s"}
    ]},
    {"smiles": "COC(=O)O[C@H]1C(=O)[C@]2(C)[C@@H](OC)C[C@H]3OC[C@@]3(OC(C)=O)[C@H]2[C@H](OC(=O)c2ccccc2)[C@]2(O)C[C@H](OC(=O)[C@H](O)[C@@H](NC(=O)c3ccccc3)c3ccccc3)C(C)=C1C2(C)C", "values": [
      {"measurement": "inhibition of growth at 1 µM", "setting": "[2]", "result": 88.8, "unit": "%"},
      {"measurement": "inhibition of growth at 1 µM", "setting": "[3]", "result": 94.2, "unit": "%"},
      {"measurement": "inhibition of growth at 1 µM", "setting": "[4]", "result": 95.5, "unit": "%"},
      {"measurement": "inhibition of growth at 1 µM", "setting": "[5]", "result": 95.8, "unit": "%"},
      {"measurement": "inhibition of growth at 1 µM", "setting": "[6]", "result": 86.4, "unit": "%"},
      {"measurement": "inhibition of growth at 1 µM", "setting": "[7]", "result": 86.2, "unit": "%"},
      {"measurement": "inhibition of growth at 1 µM", "setting": "[8]", "result": 96.8, "unit": "%"},
      {"measurement": "Papp A→B at 1.5 h, 10 µM", "setting": "[9]", "result": 4.38, "unit": "×10⁻⁶ cm/s"},
      {"measurement": "inhibition of growth at 1 µM", "setting": "[10]", "result": 101, "unit": "%"}
    ]},
    {"smiles": "CC[C@H]1OC(=O)[C@H](C)[C@@H](O[C@H]2C[C@@](C)(OC)[C@@H](O)[C@H](C)O2)[C@H](C)[C@@H](O[C@@H]2O[C@H](C)C[C@H](N(C)C)[C@H]2O)[C@](C)(O)C[C@@H](C)C(=O)[C@H](C)[C@@H](O)[C@]1(C)O", "note": "[ERYTHROMYCIN]", "values": [
      {"measurement": "Papp A→B at 1.5 h, 10 µM", "setting": "[9]", "result": 0.58, "unit": "×10⁻⁶ cm/s"}
    ]},
    {"smiles": "CO[C@H]1C(=O)[C@]2(C)[C@@H](OC)C[C@H]3OC[C@@]3(OC(C)=O)[C@H]2[C@H](OC(=O)c2ccccc2)[C@]23OC(=O)O[C@H]2[C@H](OC(=O)[C@H](O)[C@@H](NC(=O)OC(C)(C)C)c2ccccn2)C(C)=C1C3(C)C", "values": [
      {"measurement": "IC50", "setting": "[1]", "result": 3.4, "unit": "nM"},
      {"measurement": "Papp A→B at 1.5 h, 10 µM", "setting": "[9]", "result": 3.66, "unit": "×10⁻⁶ cm/s"}
    ]},
    {"smiles": "CO[C@H]1C[C@H]2OC[C@@]2(OC(C)=O)[C@H]2[C@H](OC(=O)c3ccccc3)[C@]34OC(=O)O[C@H]3[C@H](OC(=O)[C@H](O)[C@H](CC(C)C)NC(=O)OC(C)(C)C)C(C)=C([C@@H](OC(=O)N(C)C)C(=O)[C@]12C)C4(C)C", "values": [
      {"measurement": "IC50", "setting": "[1]", "result": 6.44, "unit": "nM"},
      {"measurement": "Papp A→B at 1.5 h, 10 µM", "setting": "[9]", "result": 1.07, "unit": "×10⁻⁶ cm/s"}
    ]},
    {"smiles": "CO[C@H]1C[C@H]2OC[C@@]2(OC(C)=O)[C@H]2[C@H](OC(=O)c3ccccc3)[C@]3(O)C[C@H](OC(=O)[C@H](O)[C@@H](NC(=O)OC(C)(C)C)c4ccccn4)C(C)=C([C@@H](OC(=O)N(C)C)C(=O)[C@]12C)C3(C)C", "values": [
      {"measurement": "Papp A→B at 1.5 h, 10 µM", "setting": "[9]", "result": 3.02, "unit": "×10⁻⁶ cm/s"},
      {"measurement": "inhibition of growth at 1 µM", "setting": "[10]", "result": 100, "unit": "%"}
    ]}
  ]
}
